NadD inh = NadD (S. aureus) enzyme inhibition. 0.78% of 360,000 active. inhibition, % at 20 µM. purified NadD enzyme, colorimetric absorbance read-out; in the data active means inhibition above about 26%
SENP1 FRET inh = blocks the human SENP1 SUMO protease catalytic domain. recombinant SENP1 catalytic domain, CyPet-SUMO1-YPet FRET cleavage. inhibition, % at 10 µM. 0.21% of 360,000 active. AID 624204;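 active means inhibition at least 30% at 10 µM, raw YFP signal under a set limit, fluorescence ratio 0.5 to 1.5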;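 further: 0% = enzyme with DMSO and 100% = no enzyme wells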
Target sequence (Q9P0U3 419-644 limits assumed): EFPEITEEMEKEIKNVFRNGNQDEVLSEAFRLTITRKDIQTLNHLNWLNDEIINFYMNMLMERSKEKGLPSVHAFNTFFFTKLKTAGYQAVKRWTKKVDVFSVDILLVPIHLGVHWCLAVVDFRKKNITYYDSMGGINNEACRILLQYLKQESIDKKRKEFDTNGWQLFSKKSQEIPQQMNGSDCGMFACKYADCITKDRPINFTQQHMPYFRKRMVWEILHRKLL
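Assay system – human recombinant His6-tagged SENP1 catalytic domain enzyme · Input – SENP1 enzyme, 20 pM final · Buffer or medium – Tris pH 8 buffer plus EDTA, NaCl, BME, BSA, NP40, catalase · Schedule – 50 min reaction at room temperature · Technique – FRET read of cyan and yellow fluorescence · Control set – no-enzyme wells low, DMSO-plus-enzyme wells high control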
NR3A LBD binder = modulators (binders) of human NR3A ligand-binding domain; AID 1259313; Tm shift relative to glycine control, % at 25 µM; 2.5% of 340,000 active; NR3A LBD differential scanning fluorimetry, Tm shift; 0% = protein alone, 100% = glycine-bound protein;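 active means melting temperature shift of at least 10% of the positive control shift, at one fixed dose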
UCH37 inh = inhibitors of human deubiquitinating enzyme UCH37. 0.33% of 330,000 active. Q9Y5K5. inhibition, % (no concentration beside the values). AID 588478. purified proteasome/UCH37, Ub-AMC cleavage fluorescence;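 active means mean inhibition over replicate wells above about 20%, limit read from the data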;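 further: 0% = compound-free wells with enzyme and 100% = wells lacking proteasome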
Target sequence (Q9Y5K5 whole entry, looked up): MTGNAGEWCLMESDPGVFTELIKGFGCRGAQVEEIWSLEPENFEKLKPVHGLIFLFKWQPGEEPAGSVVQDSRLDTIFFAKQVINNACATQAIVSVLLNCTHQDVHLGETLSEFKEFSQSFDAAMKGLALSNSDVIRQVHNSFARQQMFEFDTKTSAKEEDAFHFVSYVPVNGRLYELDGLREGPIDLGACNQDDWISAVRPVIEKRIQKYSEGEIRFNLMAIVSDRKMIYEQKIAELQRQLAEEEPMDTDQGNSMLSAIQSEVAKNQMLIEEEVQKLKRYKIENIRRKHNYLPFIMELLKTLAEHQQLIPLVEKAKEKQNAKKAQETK
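system = Proteasome-associated human UCH37 deubiquitinase | amount = 0.15 nM proteasome as dispensed | medium = pH 7.4 Tris-HCl (50 mM) with ovalbumin, ATP-MgCl2, DTT | incubation = 30 min preincubation with enzyme, 25 min cleavage at room temperature | detection = AMC fluorescence 355/460 nm | read-out basis = percent inhibition | controls = no-proteasome and no-compound wells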
ATG4B inhibitor = blocks human ATG4B protease cleavage of LC3 substrate. inhibition, % at 8.33 µM. AID 504462. ATG4B cleavage of LC3-PLA2, NBD-HPC fluorescence, 1 h. Q9Y4P1. 0.51% of 340,000 active; in the data active means inhibition above about 40%
An asterisk follows results filed as active; . = no result given. Most compounds without a hit are left out; they make up all but 3.6% or so of the library.

SMILES	NadD inh	SENP1 FRET inh	NR3A LBD binder	UCH37 inh	ATG4B inhibitor
NCCCC[C@@H]1NC(=O)[C@H](CCC(=O)O)NC(=O)c2cc([N+](=O)[O-])cc(I)c2SC[C@@H](C(=O)NCC(N)=O)NC1=O	-1	-2	3	1	9
CCOC(=O)Cc1csc(NC(=O)Nc2cccc(OC)c2)n1	-5	0	14*	3	-11
CC1C(=O)C(C)C(c2cc(Cl)ccc2O)NC1c1cc(Cl)ccc1O (stereo not drawn)	-9	-2	27*	2	-4
CC(C)=CCc1c(O)cc(O)c2c1OC(c1ccc(O)cc1)CC2=O (stereo not drawn)	-7	-2	5	3	-9
Cc1ccc(C=NNC(=O)CSCc2ccc(Cl)cc2)cc1	.	.	.	0	.
O=S(=O)(NN=Cc1ccc2c(c1)OCCO2)c1ccc(Cl)cc1	.	.	.	4	.
CCOC(=O)c1ccc(N=C2SC(C(=O)NC)CC(=O)N2Cc2ccc(F)cc2)cc1 (stereo not drawn)	-12	3	-8	4	1
Cc1nc(C)c(CC(=O)NN=Cc2ccc(O)cc2)c(=O)[nH]1	.	.	.	1	.
Cc1ccc(O)c(N=CC2=C(O)c3ccccc3C2=O)c1	10	42*	-12	15	-11
O=S(=O)(Nc1ccc(O)c(Sc2nc3ccccc3s2)c1)c1ccc(F)cc1	1	0	9	5	-20
Cc1ccc(C(=O)NN=Cc2ccc(-c3cccc(C(F)(F)F)c3)o2)cn1	.	.	.	-66	.
O=C(CSc1ncn[nH]1)NN=Cc1ccc(F)cc1	.	.	.	5	.
O=C1CC(c2ccccc2)CC(O)=C1C=NCCCO (stereo not drawn)	-1	-3	0	22*	-2
O=C1N/C(=N\N=Cc2ccco2)SC1Cc1ccc(F)cc1 (stereo not drawn)	.	.	.	7	.
CCCC(=NCC(=O)O)C1=C(O)C(C(=O)OC)C(C)(C)CC1=O (stereo not drawn)	1	-2	25*	-3	-5
COc1cc(/C=N/Nc2snc(SC)c2C#N)ccc1O	-2	-51	20*	.	-9
CC(=O)Nc1ccc(S(=O)(=O)Nc2nc3ccccc3nc2Nc2ccc(S(N)(=O)=O)cc2)cc1	4	-56	27*	-13	-5
O=C(NN=C/C=C\c1ccccc1[N+](=O)[O-])c1ccncc1	.	.	.	9	.
Nc1nonc1-n1nnc(C(=O)N/N=C/c2cc(Br)cs2)c1-c1ccccc1	6	1	15*	.	-4
Cc1ccc(NC(=S)NNC(=O)Nc2ccccc2)cc1	4	0	1	.	-8
CC(C)(C)C(=O)NCCN1CCN(C(=O)C(C)(C)C)CC1	3	-1	673*	3	2
CCOC(=O)c1cnc(SC)nc1Oc1cccc(NC(=O)c2ccc(C)cc2)c1	2	1	17*	4	0
CCCCN(CCCC)S(=O)(=O)c1ccc(NS(=O)(=O)c2ccc(NC(C)=O)cc2)cc1	-11	0	13*	0	-15
Cc1nc2c(Br)cc(Br)cc2cc1O	-5	-2	24*	2	3
CCOC(=O)c1ccc(NC(=O)/C=C/c2cccs2)cc1	-9	2	23*	1	-12
SMILES	NadD inh	SENP1 FRET inh	NR3A LBD binder	UCH37 inh	ATG4B inhibitor
COc1ccc(OC)cc1	1	3	-3	1	-16
O=C1CCN(CCCc2ccccc2)CCN1[C@H](CO)c1ccccc1	-4	3	4	28*	9
Cc1ccsc1C=NNC(=O)CC(=O)NCc1ccccc1	.	.	.	5	.
C(=Nn1cnnc1)c1cccs1	.	.	.	6	.
Fc1ccccc1CNc1ccc(Cl)cc1	0	3	-48	1	34
COc1ccc(Oc2ccc(NC(=O)c3ccccc3C)cc2)cc1	-7	1	17*	0	14
Cc1ccc2oc(-c3cccc(NC(=O)c4ccc(Br)o4)c3C)nc2c1	-1	0	0	-2	4
C=CCc1cccc(/C=N/NC(=O)CNc2ccccc2OC)c1O	0	1	13*	.	-10
CSc1sc(C#N)c2c1C(=NO)CCC2	.	.	.	5	.
COC(=O)C1=C(C)N(C)C(C)=C(C(=O)OC)C1c1ccc(C(=O)OC)cc1	1	1	-1	-18	-1
O=c1c(O)c(-c2cc(O)c(O)c(O)c2)oc2cc(O)cc(O)c12	9	84*	27*	6	-7
COc1ccc(/C=C2\CC/C(=C\c3ccc(OC)c(OC)c3)C2=O)cc1OC	-7	8	16*	1	11
COc1ccc(NN=C(C(C)=O)N2CCCc3ccccc32)cc1	.	.	.	3	.
COc1ccccc1Nc1ccc(C(=O)NCc2cccs2)cn1	0	-1	-3	-1	-2
COCCn1c(SCC(=O)Nc2sccc2C(N)=O)nc2cc(Cl)ccc2c1=O	1	-5	37*	3	-13
COC(=O)c1cc(NC(=O)CSc2nncn2C)cc(C(=O)OC)c1	-7	2	11*	-1	-2
CC(C)(C)C(=O)N1CCN(c2ccc(NC(=O)c3ccco3)cc2)CC1	-3	2	3	2	-3
CC(=O)Nc1ccc(NC2=CC(=NS(=O)(=O)c3cccs3)c3ccccc3C2=O)cc1	.	.	.	29*	.
COc1ccc(N(CC(=O)Nc2ccc(OC)c(Cl)c2)S(=O)(=O)c2c(C)noc2C)cc1	-12	1	1	6	1
O=[N+]([O-])c1cccc(-c2ccc(C(=S)N3CCOCC3)o2)c1	-4	2	0	6	3
COc1ccc2c(c1)oc(=O)c1c3ccccc3[nH]c21	3	-15	21*	-41	-1
O=[N+]([O-])c1cc(C=NN/C(=N/c2ccccn2)c2ccccn2)ccc1O	.	.	.	4	.
COc1cc2c(cc1NC(=O)c1cccc([N+](=O)[O-])c1C)oc1ccccc12	2	2	20*	2	5
COc1cc(OC)nc(NN=C(c2ccccc2)c2ccncc2)n1	.	.	.	3	.
CC(CC(=O)Nc1cc(C)ccn1)=NNC(=O)c1ccc(C)cc1	.	.	.	3	.
CSc1nc2ccc3nc(NC(=O)c4ccc(Cl)s4)sc3c2s1	-4	-13	21*	-28	-8
COC(=O)c1ccc(N2C(=O)CC(SCCN)C2=O)cc1 (stereo not drawn)	-5	1	12*	2	-4
CCCNC(=S)Nc1ccc(Br)cc1	-3	3	-3	4	5

Source: PubChem BioAssay (several laboratories)
